Here are results for 25 compounds from ChEMBL document CHEMBL2321804, “Development of small-molecule P-gp inhibitors of the N-benzyl 1,4-dihydropyridine type: novel aspects in SAR and bioanalytical evaluation of multidrug resistance (MDR) reversal properties” (Bioorg Med Chem, 2013).

Broadly, the IC50 is the point on the concentration scale where inhibition reaches its midpoint.

Series [1] has as its target T1, ATP-dependent translocase ABCB1 (Homo sapiens, UniProt P08183). Put plainly: Inhibition of human MDR1 expressed in mouse L5178Y cells assessed as […] by measuring fluorescence activity ratio at 10 uM preincubated for 10 mins measured after 40 mins relative to control. The format is cell-based. The procedure, abridged: (§1)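 Transfected P-gp L5178Y subline and parental cells, 1 x 10^6/mL in serum-free McCoy's 5A, were preincubated 10 min at rt with inhibitor (DMSO stock 1.0 mg/mL). Rhodamine 123 followed (5 µL of 0.5 mM), 40 min at 37 °C, then two PBS washes. Flow cytometry on 1 x 10^4 cells. FAR = MDR/parental uptake, each normalised to its own untreated control.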

For series [2], the target named is T1, ATP-dependent translocase ABCB1. Put plainly: Inhibition of human MDR1 expressed in mouse L5178Y cells assessed as […] by measuring fluorescence activity ratio at 1 uM preincubated for 10 mins measured after 40 mins relative to control. The format is cell-based. The gist of the method: as §1
In series [3] the test system is L5178Y. Put plainly: Cytotoxicity against mouse L5178Y cells expressing p-gp after 24 hrs by MTT assay. The format is functional, cell-based. The procedure, abridged: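 Daunorubicin, 0.01 to 10 µM, was given to the P-gp expressing L5178Y subline (McCoy's 5A, 10% FCS, colchicine 60 ng/mL) in 96-well plates, 24 h at 37 °C, 5% CO2. MTT (5 mg/mL stock) was added for 4 h, cells were lysed 30 min in SDS/acetic acid/DMSO, and A560 was read. IC50 came from mean percent growth inhibition of triplicate runs.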
For orientation: Tetrazolium dyes change colour on reduction, which living cells bring about.

Series [4] has as its system L5178Y. Description: Ratio of IC50 for mouse L5178Y cells expressing p-gp to IC50 for mouse L5178Y cells. The format is functional. The gist of the method: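 Parental L5178Y and P-gp-expressing L5178Y mdr cells were exposed to daunorubicin at 0.01–10 µM plus P-gp inhibitor for 24 h at 37 °C in 5% CO2. Viability was read by MTT (4 h) with SDS/acetic acid/DMSO lysis and A560. IC50s came from mean percent growth inhibition in triplicate, and the ratio is the mdr-line IC50 over the parental IC50.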

Series [5] has as its system L5178Y. Description: Cytotoxicity against mouse L5178Y cells after 24 hrs by MTT assay. The format is functional, cell-based. The procedure, abridged: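 Mouse T-lymphoma L5178Y parental cells and the mdr1-transfected L5178Y mdr subline were grown in McCoy's 5A with 10% FCS (mdr subline kept in colchicine 60 ng/mL). Compounds were tested at 1 to 80 µM final for 24 h at 37 °C in 5% CO2. MTT was added for 4 h, then SDS/acetic acid/DMSO lysis and A560 read-out. Run in triplicate.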

Series [6] concerns the target T1, ATP-dependent translocase ABCB1. Put plainly: Inhibition of human MDR1 expressed mouse L5178Y cells assessed as reduction of liposomal daunorubicin IC50 for cytotoxicity at 10 uM after 24 hrs by MTT assay. The format is cell-based.
The nature of series [7]: Cytotoxicity against mouse L5178Y cells expressing p-gp assessed as cell viability at 10 uM after 24 hrs by MTT assay. The format is ADME, cell-based. The note with it: read-out: Activity. The gist of the method: (§2)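 Parental L5178Y mouse T-lymphoma cells and the human mdr1-transfected P-gp subline were kept in McCoy's 5A with 10% FCS, 2 mM L-glutamine and gentamicin, 37 °C, 5% CO2; the subline also got colchicine 60 ng/mL. Dihydropyridines were added at 1 to 80 µM final, 24 h at 37 °C. MTT was read at 560 nm after SDS/acetic acid/DMSO lysis. Triplicate runs.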

A short description of series [8]: Cytotoxicity against mouse L5178Y cells expressing p-gp assessed as cell viability at 2.5 uM after 24 hrs by MTT assay. The format is ADME, cell-based. The note with it: read-out: Activity. The procedure, abridged: as §2
The target in series [9] is T1, ATP-dependent translocase ABCB1. Description: Inhibition of human MDR1 expressed mouse L5178Y cells assessed as reduction of liposomal daunorubicin IC50 for cytotoxicity at 2.5 uM after 24 hrs by MTT assay. The format is cell-based. The procedure, abridged:
(§3)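 Liposomal daunorubicin (DaunoXome) was tested in the P-gp overexpressing L5178Y subline after preincubation with inhibitor at 2.5 µM or higher levels, 24 h at 37 °C, 5% CO2. Readout was MTT, lysis, then A560. IC50 came from mean percent growth inhibition of triplicate runs.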

Series [10] can be described thus: Cytotoxicity against mouse L5178Y cells assessed as cell viability at 2.5 uM after 24 hrs by MTT assay. The format is cell-based. The following applies: read-out: Activity. The procedure, abridged:
as §2

The nature of series [11]: Cytotoxicity against mouse L5178Y cells assessed as cell viability at 10 uM after 24 hrs by MTT assay. The note with it: read-out: Activity. The format is cell-based. The gist of the method: as §2
Series [12] deals with T1, ATP-dependent translocase ABCB1. Description: Inhibition of human MDR1 expressed mouse L5178Y cells assessed as reduction of liposomal daunorubicin IC50 for cytotoxicity at 5 to 10 uM after 24 hrs by MTT assay. The format is cell-based. The procedure, abridged:
as §3

Series [13] has the same target. Description: Inhibition of human MDR1 expressed mouse L5178Y cells assessed as reduction of liposomal daunorubicin IC50 for cytotoxicity at 1 uM after 24 hrs by MTT assay. The format is cell-based. Also noted: scale not given: the % may be the effect or the level left.
The target is the same in series [14]. Description: Inhibition of human MDR1 expressed mouse L5178Y cells assessed as reduction of daunorubicin IC50 for cytotoxicity at 2.5 uM after 24 hrs by MTT assay. Also noted: scale not given: the % may be the effect or the level left. The format is cell-based. The procedure, abridged: (§4)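 Daunorubicin at 0.01 to 10 µM was combined with inhibitor at 2.5, 5 or 10 µM in the P-gp overexpressing L5178Y subline, 24 h at 37 °C, 5% CO2. Readout was MTT (4 h), SDS/acetic acid/DMSO lysis, A560. IC50 came from mean percent growth inhibition, n = 3.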

The target is the same in series [15]. Put plainly: Inhibition of human MDR1 expressed mouse L5178Y cells assessed as reduction of daunorubicin IC50 for cytotoxicity at 5 to 10 uM after 24 hrs by MTT assay. The format is cell-based. The procedure, abridged:
as §4

T1 sequence (P08183 whole entry): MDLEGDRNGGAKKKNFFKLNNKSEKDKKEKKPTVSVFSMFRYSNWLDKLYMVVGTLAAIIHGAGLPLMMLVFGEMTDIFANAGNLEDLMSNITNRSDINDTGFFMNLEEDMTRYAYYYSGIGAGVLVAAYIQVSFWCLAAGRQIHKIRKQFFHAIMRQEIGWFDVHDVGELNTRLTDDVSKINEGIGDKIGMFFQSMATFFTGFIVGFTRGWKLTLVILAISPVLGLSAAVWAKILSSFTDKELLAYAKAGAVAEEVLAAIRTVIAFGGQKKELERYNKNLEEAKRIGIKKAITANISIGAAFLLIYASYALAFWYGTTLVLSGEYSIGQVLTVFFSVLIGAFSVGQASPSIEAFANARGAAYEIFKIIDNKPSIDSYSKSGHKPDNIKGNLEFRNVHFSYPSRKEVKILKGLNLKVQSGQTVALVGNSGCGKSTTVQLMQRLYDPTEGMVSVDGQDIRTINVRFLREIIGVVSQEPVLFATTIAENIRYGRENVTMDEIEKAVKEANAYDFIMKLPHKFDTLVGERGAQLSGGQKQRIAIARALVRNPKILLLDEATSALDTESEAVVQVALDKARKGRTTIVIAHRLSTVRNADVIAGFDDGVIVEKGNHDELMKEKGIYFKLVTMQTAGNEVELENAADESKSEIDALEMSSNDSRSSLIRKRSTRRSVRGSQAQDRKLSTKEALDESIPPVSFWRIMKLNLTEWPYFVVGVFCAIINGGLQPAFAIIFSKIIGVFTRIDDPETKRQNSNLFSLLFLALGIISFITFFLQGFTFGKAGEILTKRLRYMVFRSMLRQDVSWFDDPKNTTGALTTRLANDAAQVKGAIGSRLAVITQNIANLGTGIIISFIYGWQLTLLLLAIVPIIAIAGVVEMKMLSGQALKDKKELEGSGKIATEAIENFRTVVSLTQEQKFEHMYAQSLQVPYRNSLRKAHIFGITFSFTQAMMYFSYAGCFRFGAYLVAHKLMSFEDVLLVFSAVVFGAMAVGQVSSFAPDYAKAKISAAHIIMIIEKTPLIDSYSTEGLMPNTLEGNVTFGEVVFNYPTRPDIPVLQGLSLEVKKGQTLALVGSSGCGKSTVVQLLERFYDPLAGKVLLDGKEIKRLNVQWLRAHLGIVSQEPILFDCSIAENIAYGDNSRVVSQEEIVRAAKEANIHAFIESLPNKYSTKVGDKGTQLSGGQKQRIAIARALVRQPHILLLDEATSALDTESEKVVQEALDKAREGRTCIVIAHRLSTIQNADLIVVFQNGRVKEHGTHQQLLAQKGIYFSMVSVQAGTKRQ

As for `COC(=O)C1=CN(Cc2ccccc2)C=CC1c1cccc(Br)c1` (configuration not stated), the RFU is 1.22 in [1] and 1.05 in [2].

With `COC(=O)C1=CN(Cc2ccccc2)C=CC1c1cccc2ccccc12` (configuration not stated), the results for the RFU in [1] and in series [2] were 2.35 and 1.22, respectively.

As to `CCOC(=O)C1=CN(Cc2cccc3ccccc23)C=CC1c1ccccc1` (configuration not stated), the figures for the RFU in series [1] and in [2] were 2.74 and 1.28, respectively.

Turning to `CCOC(=O)C1=CN(Cc2ccccc2)C=CC1c1ccc(C)cc1` (configuration not stated), the RFU in series [1] was 2.54; in series [2], 1.34.

With `CCOC(=O)C1=CN(Cc2ccccc2OC)C=CC1c1ccccc1` (configuration not stated), the RFU in series [1] was determined as 4.64; in series [2] it was 1.72.

With `COc1cccc2c1C(=O)c1c(O)c3c(c(O)c1C2=O)C[C@@](O)(C(C)=O)C[C@@H]3O[C@H]1C[C@H](N)[C@H](O)[C@H](C)O1` (stereo in doubt; form 2) [DAUNORUBICIN], the IC50 in series [3] turned out to be 7730 nM; in series [5], 730 nM. Moreover, in [4], the “Ratio IC50” value was more than 10.

Turning to `COC(=O)C1=CN(Cc2ccccc2OC)C=CC1c1ccccc1` (configuration not stated), the RFU in [1] turned out to be 3.97; in [2], 1.82.

Turning to `COC(=O)C1=CN(Cc2ccccc2)C=CC1c1ccccc1OC` (configuration not stated), the values for the RFU in series [1] and in series [2] were 1.76 and 1.13, respectively.

Regarding `COC(=O)C1=CN(Cc2ccccc2)C=CC1c1ccc(OC)cc1` (configuration not stated), the figures for the RFU in [1] and in [2] were 2.95 and 0.85, respectively.

On to `CCOC(=O)C1=CN(Cc2ccccc2)C=CC1c1cccc2ccccc12` (configuration not stated), for which the RFU is given as 3.45 in [1] and 1.43 in series [2].

Regarding `COC(=O)C1=CN(Cc2ccc(C)cc2)C=CC1c1ccccc1` (configuration not stated), the outcome in series [6] and in [9] was Active. The viability at 24 h, 10 µM in [7] and in [11] was 75% throughout. In addition, the RFU is recorded as 7.8 in [1] and 1.72 in series [2]. The viability at 24 h, 2.5 µM was found to be 81% in series [8] and 95% in series [10].

Regarding `CCOC(=O)C1=CN(Cc2ccccc2)C=CC1c1cccc(C(F)(F)F)c1` (configuration not stated), the RFU amounted to 2.33 in series [1] and 1.17 in series [2].

`COC(=O)C1=CN(Cc2ccccc2)C=CC1c1cccc(C(F)(F)F)c1` (configuration not stated): the RFU in [1] is 1.53; in series [2], 1.05.

`COC(=O)C1=CN(Cc2ccccc2)C=CC1c1ccc(C)cc1` (configuration not stated): the figures for the RFU in [1] and in [2] were 1.88 and 1.11, respectively.

Take `CCOC(=O)C1=CN(Cc2ccccc2)C=CC1c1cccc(Br)c1` (configuration not stated): the results for the RFU in series [1] and in series [2] were 2.76 and 1.27, respectively.

With `COC(=O)C1=CN(Cc2ccc(OC)cc2)C=CC1c1ccccc1` (configuration not stated), the RFU in series [1] was found to be 4.13; in series [2], 1.5.

Regarding `COC(=O)C1=CN(Cc2cccc3ccccc23)C=CC1c1ccccc1` (configuration not stated), the RFU is on record as 2.19 in [1] and 1.19 in [2].

On to `COC(=O)C1=CN(Cc2ccccc2)C=CC1c1cccc(Cl)c1` (configuration not stated), for which the figures for the RFU in series [1] and in series [2] were 1.39 and 1.12, respectively.

Regarding `CCOC(=O)C1=CN(Cc2ccccc2)C=CC1c1ccc(OC)cc1` (configuration not stated), the RFU came to 3.13 in [1] and 1.52 in [2].

As for `CCOC(=O)C1=CN(Cc2ccc(OC)cc2)C=CC1c1ccccc1` (configuration not stated), the Activity entry in series [6] is given as “Active”; in [12], “Active”; in [9] it was “Active”; in series [13], more than 60%. Also, the viability at 24 h, 10 µM in series [7] amounted to 85%; in series [11], 100%. Moreover, the RFU was determined as 4.89 in series [1] and 1.32 in series [2]. Besides, in [10], the viability at 24 h, 2.5 µM turned out to be 97%.

For the compound `CCOC(=O)C1=CN(Cc2ccccc2)C=CC1c1ccccc1OC` (configuration not stated), the RFU in series [1] is on record as 2.38; in [2], 1.18.

Regarding `COc1cccc2c1C(=O)c1c(O)c3c(c(O)c1C2=O)C[C@@](O)(C(C)=O)C[C@@H]3O[C@H]1C[C@H](N)[C@H](O)[C@H](C)O1` (stereo in doubt; form 1) [DAUNORUBICIN], the IC50 in series [3] stood at 2320 nM; in [5], 300 nM.

As for `CCOC(=O)C1=CN(Cc2ccc(C)cc2)C=CC1c1ccccc1` (configuration not stated), the values for the Activity in series [14], in series [6] and in series [15] were more than 50%, “Active” and “Active”, respectively. For the same compound, the results for the RFU in series [1] and in series [2] were 7.8 and 2.54, respectively.

Regarding `CCOC(=O)C1=CN(Cc2ccccc2)C=CC1c1cccc(Cl)c1` (configuration not stated), the results for the RFU in series [1] and in [2] were 2.67 and 1.25, respectively.

As for `COc1ccc(CCN(C)CCCC(C#N)(c2ccc(OC)c(OC)c2)C(C)C)cc1OC` (configuration not stated) [VERAPAMIL], the RFU in series [1] is listed as 2.94; in [2] it was 0.89.
